Publication PMC4304477 (Journal of the American Chemical Society, 2014)

How the values were obtained:
PBPs, including PBP4 = conditions: background statement, no reference given; cited from earlier work
[1] = tested on: AmpC β-lactamase production; conditions: background statement, no reference given; cited from earlier work
P. aeruginosa PBP4 = type: biochemical
Summary of the method: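 His-tagged P. aeruginosa PBP4 (residues 23–476) was expressed in E. coli Lemo21(DE3), passed twice over a chelating column and dialysed into 50 mM Tris pH 7.6, 0.5 M NaCl. It was used within 5 days and quantified by A280 (ε 62 005 M–1cm–1). Synthetic substrate at 0.125–5 mM was reacted in 50 mM Tris, 0.1 M NaCl, pH 7.6, 25 °C. After 30 min, one volume of 0.2% TFA was added. D-Ala-loss products were quantified by C18 HPLC against an internal standard to give steady-state kcat and Km.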

Row | kcat comparison in words (P. aeruginosa PBP4; 18 vs 19, pH 7.6, 25 °C) | Compound | PBP inhibition (PBPs, including PBP4) | AmpC β-lactamase induction [1] | turnover product (P. aeruginosa PBP4; PBP4, t = 30 min, LC/MS TIC, comparison with authentic synthetic 31)
1 | – | CO[C@@]1(NC(=O)Cc2cccs2)C(=O)N2C(C(=O)O)=C(COC(N)=O)CS[C@@H]21 [cefoxitin] | inhibits PBPs, including PBP4 | a high inducer of AmpC β-lactamase production | –
2 | slightly higher than for 19 | NAM-L-Ala-D-γ-Glu-meso-DAP-D-Ala-D-Ala [Compound 18] | – | – | This new peak was proven to be compound 31
